# ABCB1 block: blocks JC-1 efflux by human ABCB1 transporter; CCRF-Adr cells, flow cytometry; 190,000 tested, 0.067% active; P08183; inhibition, % at 6.6 µM; in the data active means inhibition above about 40%;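 further: 0% = vehicle and 100% = reference inhibitor; higher value means more JC-1 retained so stronger ABCB1 efflux block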
# EP2 antag: blocks the human prostaglandin E2 receptor EP2. P43116. C6 glioma cells expressing human EP2, cAMP TR-FRET; cells stimulated with saturating PGE2. inhibition, % at 25 µM. 260,000 tested, 0.52% active. AID 1422;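 active means percent inhibition above 40 after rounding to a whole number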;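 further: rat C6 glioma host cells with rolipram phosphodiesterase inhibitor present; the protocol text gives 20 µM as final concentration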
# ABCG2 inh: blocks JC-1 efflux by human ABCG2 transporter. Q9UNQ0. IgMXP3 cells, flow cytometry. inhibition, % at 6.6 µM. 190,000 tested, 0.1% active. AID 1325;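 active means inhibition above 80%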;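 further: 0% = DMSO and 100% = nicardipine control wells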
#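 System: two drug-resistant human cell lines, ABCG2 and ABCB1; controls: nicardipine high and DMSO low controls; times: 10 min exposure at 25 °C with rotation, no wash; detection: flow cytometry of retained JC-1 fluorescence; read-out basis: percent efflux inhibition, scaled nicardipine 100% to DMSO 0%; doses: one concentration, 6.6 µM final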
# RBBP9 inhibitor: human RBBP9 hydrolase inhibition | recombinant RBBP9, FP-Rh probe fluorescence polarization | inhibition, % at 7.94 µM | 220,000 tested, 0.2% active;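 active means inhibition above the campaign mean of all tested compounds plus 3 SD, cut at about 14% in these data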;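 further: plate controls were DMSO wells with RBBP9 for no effect and wells lacking RBBP9 protein for full effect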
#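 system = RBBP9 protein | input = RBBP9 at 2.5 µM in dispensed solution, before mixing | measured by = fluorescence polarization (mP), excitation 525 nm, emission 598 nm | incubation = enzyme-compound preincubation 30 min, then probe labeling 45 min, 25 °C | buffer or medium = Tris-NaCl-Pluronic buffer, pH 8.0 | compound = single dose 7.94 µM | also added = FP-Rh probe, 375 nM dispensing solution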
# EP2 mod: modulates human prostaglandin E2 receptor EP2 signaling; 260,000 tested, 0.83% active; P43116; AID 940; EP2-expressing cells, cAMP HTRF FRET, PGE2 co-stimulation; induction, % at 25 µM;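 active means compounds whose cAMP rise, as percent of the full-agonist control response, exceeds 60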;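 further: rat C6 glioma line stably carrying human EP2 under a CMV promoter; the protocol text gives 20 µM as final concentration; 100% = response of wells given 1 µM PGE2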
# * marks the source's active call; other numbers are inactive results; x = no result given; ! = a repeat was not active. Compounds with a hit are over-represented: about 1.5% of the library has one in this group of screens.
SMILES,ABCB1 block,EP2 antag,ABCG2 inh,RBBP9 inhibitor,EP2 mod
N=C(N)SCCc1ccncc1,x,47.7*,x,x,16.0
COC(=O)c1cc2sccc2n1Cc1ccc(C)cc1,0.0,4.5,0.2,-10.7,63.9*
CCOc1ccc(N(C(=O)c2ccco2)C(C(=O)NC2CCCC2)c2ccccc2)cc1 (configuration not stated),x,5.9,x,x,60.5*
O=C(Nc1cc(Cl)ccc1N1CCOCC1)c1cc2ccccc2o1,x,9.7,x,x,81.5*
CC(=O)Nc1ccc2nc(NC(=O)COc3cccc(C)c3C)sc2c1,x,8.5,x,x,-57.7
COc1ccc(Nc2cnn(-c3nc4ccccc4s3)c(=O)c2Cl)cc1,2.7,60.9*,19.4,-4.9,-75.5
COc1ccccc1Cn1c(=O)sc2ccccc21,x,6.7,x,x,27.1
CCc1nnc2n1N=C(c1ccc(OC)cc1)CS2,0.8,12.8,8.0,2.4,6.2
OCc1cccnc1,x,12.2,x,x,x
Cc1cc(NC(=O)CSc2nc(C3CC3)nc3sc4c(c23)CCCC4)no1,x,46.5*,x,x,-5.1
COc1cc(NS(=O)(=O)c2ccc(NC(=S)NC(=O)c3sc4cc(F)ccc4c3Cl)cc2)nc(OC)n1,-1.9,95.5*,-8.5,-3.0,-2.9
S=c1[nH]nc(-c2cc(-c3ccsc3)n[nH]2)n1-c1cccc2ccccc12,-0.8,7.6,-3.7,-2.7,47.1
CCOc1cc(/C=C2\C(=O)NC(=O)N(c3cccc(Br)c3)C2=O)ccc1O,x,97.5*,x,x,-130.9
O=C(O)c1cccc(Cn2c(Cl)c(/C=N/NC(=O)c3ccc(O)cc3)sc2=O)c1,x,3.3,x,-3.5,61.4*
O=C(O)c1cnc2ccccc2n1,-0.1,8.9,-0.3,-3.2,-6.2
CCc1ccccc1NC(=O)CSc1nc2sc3c(c2c(=O)n1CCOC)CCC3,x,10.6,x,x,-21.7
N#CCn1cc(/C=C2\C(=O)NC(=O)N(c3ccc(Cl)cc3)C2=O)c2ccccc21,x,84.3*,x,x,-106.8
COc1ccccc1OCc1nnc(SCC(=O)Nc2ccc(Br)cc2)o1,x,9.9,x,x,-30.0
COc1cc2c(cc1OC)-c1cc(=Nc3c(C)cc(C)cc3C)n(C)c(=O)n1CC2,x,5.9,x,x,66.8*
Cc1nn(C(C)C)c(C)c1CN(CCc1ccccc1)Cc1cccs1,x,4.5,x,x,29.8
O=C(Nc1ccccc1N1CCOCC1)c1cccc([N+](=O)[O-])c1,1.2,10.5,6.5,-5.4,2.4
COc1ccc(OC)c(NC(=O)CSc2ncnc3sc4c(c23)CCCC4)c1,x,9.2,x,x,17.7
COc1ccc(S(=O)(=O)N(CCO)Cc2cc3ccc(C)cc3[nH]c2=O)cc1,x,12.2,x,x,-14.1
CC(=O)C1=C(S(=O)(=O)c2ccc(C)cc2)CS(=O)(=O)C1,-2.5,97.4*,-6.6,3.4,-62.0
Cc1ccc(Oc2ccc(CNC(=O)c3cc(-c4cnn(C)c4)n[nH]3)cc2)cc1,x,12.6,x,x,-84.1
SMILES,ABCB1 block,EP2 antag,ABCG2 inh,RBBP9 inhibitor,EP2 mod
Cc1cc2c(cc3c(=O)n(CC(=O)N(C)C4CCCCC4)nc(C)n32)s1,x,x,x,x,1.4
N#CC1=C(N)Oc2n[nH]c(-c3cccs3)c2C1c1cccs1 (configuration not stated),-0.1,52.0*,-0.2,4.6,-19.8
Cc1ccccc1/C=C/c1nc2ccccc2c(=O)n1Cc1ccccc1,1.8,2.6,5.3,-7.7,36.3
CCc1nc(N(CC)CC)c2oc3ccccc3c2n1,0.5,9.8,0.8,-5.0,61.4*
CC(NC(=O)Cc1ccccc1)C(c1ccccc1)N1CCOCC1 (configuration not stated),0.4,4.5,0.4,-5.1,-21.0
Cc1ccc(C(=O)Nc2ccccc2Sc2ccccc2)cc1,0.7,7.7,19.0,-3.1,49.0
CC1CC(=O)c2c(cc3c(-c4c(O)cc(O)c5c(O)c6c(cc45)OC(C)CC6=O)c(O)cc(O)c3c2O)O1 (configuration not stated),-1.8,76.8*,-4.5,25.6*,-17.4
CC(=O)Nc1ccc(NC(=O)C2CCN(C(=O)c3ccc(Cl)cc3)CC2)cc1,x,10.6,x,x,-14.4
CN(Cc1ccccc1)c1nc(-c2ccc([N+](=O)[O-])cc2)nc2ccccc12,-1.0,4.0,49.9,-2.7,63.8*
CCCC(c1nnnn1Cc1ccccc1)N(Cc1cc2cc(C)ccc2[nH]c1=O)C1CCCCC1 (configuration not stated),x,21.6,x,x,26.3
Cc1ccc2nc(C3CCCCN3C(=O)c3ccc(-n4cnnn4)cc3)[nH]c2c1 (configuration not stated),x,x,x,x,-62.8
CCOC(=O)c1cc(-c2ccccc2)nc2ccc(C)cc12,x,4.2,x,2.8,65.7*
Cc1ccc(CN2CCSc3ccc(C(=O)NCc4ccccn4)cc32)cc1,1.6,8.8,19.6,-8.1,61.2*
Cc1cc(C)c2[nH]c(=O)c(C(c3nnnn3Cc3ccc(F)cc3)N3CCCCCC3)cc2c1 (configuration not stated),x,13.3,x,x,68.7*
O=C(NCCc1ccncc1)Nc1cccc(Cl)c1,0.2,5.1,2.4,2.0,-86.2
COc1ccc(CNn2c(-c3cccs3)nc3ccccc3c2=O)cc1OC,1.3,9.2,1.9,-11.0,23.4
COc1ccc(Cc2nnc(SCC(=O)Nc3nccs3)n2C)cc1,x,14.5,x,x,-27.6
CCC1c2ccc(C)n2CCN1C(=O)Nc1ccccc1C(=O)OC (configuration not stated),-0.1,10.7,-0.6,0.1,49.9
Cc1cccc(N(CC(=O)Nc2ccccc2-c2ccccc2)S(=O)(=O)c2ccccc2)c1C,-0.3,2.4,-0.7,-0.8,63.8*
CC(=O)COC(=O)c1cc(-c2ccccc2)nc2ccc(Br)cc12,x,25.0,x,x,68.5*
CCOC(=O)c1c(-c2ccc(C)cc2)csc1NC(=O)CC,x,5.9,x,x,78.2*
C[C@H](CCC(=O)O)[C@H]1CC[C@H]2[C@@H]3[C@@H](O)C[C@H]4C[C@@H](O)CC[C@]4(C)[C@H]3C[C@@H](O)[C@]12C,x,45.2*,x,x,31.9
CCOC(=O)c1c(-c2ccc(CC)cc2)csc1N,x,9.3,x,x,93.8*
COc1cccc(NC(=O)CSc2nnc3c4c5c(sc4ncn23)CC(C)CC5)c1 (configuration not stated),x,10.8,x,x,25.2
CN1CCC[C@H]1c1cccnc1.O=C(O)c1ccccc1O.O=C([OH2+])c1ccccc1O.O=C([OH2+])c1ccccc1O.O=C([OH2+])c1ccccc1O.[Mn],x,41.9*,x,x,31.0
O=C(NCCn1nc(-c2ccco2)ccc1=O)c1ccco1,x,x,x,x,-30.1
CC(=O)N1CCCN(S(=O)(=O)c2ccc3c(c2)oc(=O)n3C(C)C)CC1,x,7.8,x,x,-19.4
CCOC(=O)c1ccccc1NC(=O)N1CCn2c(C)ccc2C1CC (configuration not stated),1.8,0.5,20.9,-11.1,64.1*
O=C(CSc1nc2ccccc2n1Cc1c(F)cccc1Cl)Nc1nccs1,x,10.2,x,x,16.1
COc1ccc(C2(C(=O)NCc3ccccc3Cl)CCOCC2)cc1OC,1.1,13.3,1.3,-10.8,9.9

# Screens deposited in PubChem BioAssay by several laboratories.
